# Assay outcomes as filed in PubChem.
# FN deposition inh: inhibitors of fibronectin matrix deposition, primary screen, AH1F cells, Alexa488-fibronectin fluorescence, plate reader | inhibition, % at 12.6 µM | AH1F fibroblasts, overnight | 0.086% of 350,000 active;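 active = mean inhibition across replicates of 30% or more, regardless of how many single replicates reach that level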;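 note: positive control wells lacked labelled fibronectin entirely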
#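 Material: AH1F fibroblasts assembling fluorescent fibronectin matrix; amount: 10000 AH1F cells/well; medium: DMEM, 2% serum; reagent: Alexa488-fibronectin, 24 nM final in well; dosing: single compound dose, delivered by pin transfer; incubation: 1 h adhesion, overnight exposure; detection: fluorescence after three HBSS washes, excitation 485 nm, emission 525 nm; measure: fibronectin deposition inhibition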
# PAX8 inh HTS: inhibitors of PAX8-driven TPO luciferase reporter, primary screen, RMG-I cells, single concentration. 1.2% of 360,000 active. SteadyGlo, 24 h. inhibition, % at 12.6 µM;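 active = mean replicate inhibition at least 60% with every replicate also reaching 60%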;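 note: luciferase light reporting Pax8 driven TPO promoter activity; plate controls were median of neutral control wells for no effect and mitoxantrone controls for full effect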
# CFTR F508del cor: F508del CFTR correction, initial screen, CFBE line, single point; CFBE cells, YFP halide quenching; stimulated with forskolin plus potentiator P3; % fluorescence drop versus neutral controls; activity (quench increase), % at 7.58 µM; 0.36% of 350,000 active;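 active = mean added fluorescence quench of at least 8% versus neutral control, with both replicates also reaching 8%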;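 note: cells transiently co-express mutant CFTR-F508del with the halide-sensitive YFP; corrector assay measuring rescue of mutant channel to the surface after 24 h compound exposure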
# PGC1a acetyl inh: inhibitors of PGC1a acetylation signal, primary screen, cell-based, U2OS, AlphaScreen, inhibitor mode; AlphaScreen anti-acetyl-lysine; with virally co-expressed GCN5 acetyltransferase; inhibition, % at 15.6 µM; 0.17% of 350,000 active; AID 651687, 2012;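 active = every replicate shows inhibition of at least 40%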;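 note: 0% = neutral control wells and 100% = positive control wells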
# EWS-Fli inh: EWS/Fli-driven NR0B1 reporter inhibitors, primary screen, A673 cells, NR0B1 luciferase, luminescence, MLPCN library; 0.67% of 350,000 active; viability-normalised; inhibition, % at 12.6 µM;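 active = mean inhibition of at least 50% after viability correction, with every replicate also passing that limit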;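 note: firefly luciferase signal divided by Alamar Blue viability fluorescence both relative to DMSO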
# Env fusion inh: inhibitors of HIV-1 Env-driven cell-cell fusion, primary screen, HeLa-JRFL effector, CEM21 target cells, luciferase; inhibition, % at 12.3 µM; 1.1% of 360,000 active; AID 651610, 2012;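 active = mean replicate inhibition score of at least 50 and every replicate individually at or above 50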;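 note: 0% = plate neutral controls and 100% = maraviroc near 300 nM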
# * = called active by the depositor; ? = inconclusive; · = not tested or not shown; [ ] = another dose, or the depositor's remark. Compounds with a hit are over-represented: about 2.3% of the library has one in this group of screens.
SMILES,FN deposition inh,PAX8 inh HTS,CFTR F508del cor,PGC1a acetyl inh,EWS-Fli inh,Env fusion inh
Nc1ccc[n+](CC(=O)c2ccccc2)c1,11,-5,·,12,17,5
COc1cccc(CN2CC(C(=O)N(C)Cc3ccc(C)cc3)CCC2=O)c1 (stereo unspecified),-2,-13,0,·,·,58*
CCCNC(=O)[C@@H]1[C@@H](CO)[C@@H]2Cn3c(ccc(-c4ccccc4F)c3=O)[C@@H]2N1C,·,·,3,-14,-7,·
COc1ccc(/C=N/Nc2nc3ccccc3[nH]2)cc1OC,2,-71,·,-13,-19,5
c1ccc(OCc2nn3c(C4CCCCC4)nnc3s2)cc1,-2,·,·,7,·,63*
C[C@@H]1CCCCO[C@@H](CN(C)C(=O)Nc2ccc(C(F)(F)F)cc2)[C@@H](C)CN([C@H](C)CO)C(=O)c2cc(NC(=O)c3ccccc3)ccc2O1,·,9,-1,·,-11,10[16.7 µM]
COc1ccc(CC(=O)N(Cc2ccccc2)c2cccc(C)c2)cc1OC,2,-4,2,·,·,-3
C[C@H]1CCCCO[C@@H](CN(C)C(=O)Nc2ccc(C(F)(F)F)cc2)[C@@H](C)CN([C@@H](C)CO)C(=O)c2cc(NS(=O)(=O)c3ccccc3)ccc2O1,0,53,-5,-5,7,64*[16.7 µM]
C[C@@H]1CCCCO[C@H](CN(C)S(=O)(=O)c2ccc(F)cc2)[C@@H](C)CN([C@@H](C)CO)C(=O)c2cc(NC(=O)Nc3ccc(C(F)(F)F)cc3)ccc2O1,-11,65*,5,17,49,38[16.7 µM]
COc1ccccc1CNC(=O)C[C@H]1CC[C@H](NC(=O)CC2CC2)[C@@H](CO)O1,-2,-18,-1,-3,6,5[16.7 µM]
O=C(c1ccc2c(c1)OCO2)N(Cc1cccs1)C1(C(=O)NC2CCCCC2)CCCCC1,-7,·,·,·,·,103*
CC(C)CC#Cc1cnc2c(c1)C(=O)N([C@H](C)CO)C[C@H](C)[C@@H](CN(C)C(=O)c1cnccn1)O2,-3,·,-2,-5,-7,-8[16.7 µM]
C[C@H](CO)N1C[C@H](C)[C@H](CN(C)S(=O)(=O)c2ccc(Cl)cc2)Oc2ccc(NC(=O)C3CCCCC3)cc2CC1=O,·,·,2,1,3,63*[16.7 µM]
COc1ccc(N2CCN(C(=O)COC(=O)CCc3ccccc3)CC2)cc1,3,77*,2,6,-3,-423
COc1ccc(S(=O)(=O)Nc2ccc3c(c2)C(=O)N([C@@H](C)CO)C[C@@H](C)[C@H](CN(C)C)OCCCC[C@@H](C)O3)cc1,0,-4,2,-8,·,-75[16.7 µM]
Cc1cccc(NC(=O)/C=C/c2ccc([N+](=O)[O-])s2)c1,-8,73*,-8,·,68*,-292
COc1ccc(S(=O)(=O)Nc2ccc3c(c2)C(=O)N([C@H](C)CO)C[C@H](C)[C@H](CN(C)C(=O)Nc2ccccc2)OCCCC[C@H](C)O3)cc1,0,-1,-2,-18,8,60*[16.7 µM]
Cc1cc2c(cc(C(=O)OC(C)C(=O)NCc3ccccc3)n2C)o1 (stereo unspecified),-8,-25,7,7,3,·
CC(C)=CCn1c2ccc(NC(=O)NCc3ccc(F)cc3)cc2c(=O)n1C,-1,18,3,2,?,10
C=CC[C@@H](CC(=O)N(CCO)Cc1ccccc1)C(=O)N[C@@H](COC(=O)[C@@H](CC=C)CC(=O)OC(C)(C)C)Cc1c[nH]c2ccccc12,-6,63*,4,5,2,-44
Oc1ccc(C[C@H]2CNC(=S)N2CC2CCCN2C[C@H](Cc2ccccc2)N2C[C@H](Cc3ccc(O)cc3)N(CCc3ccccc3)C2=S)cc1 (stereo partly specified),1,91*,0,-19,19,-25
COc1ccc(NC(=O)Nc2ccc3c(c2)C(=O)N(C)C[C@@H](OC)[C@H](C)CN[C@H](C)CO3)cc1,2,3,3,1,-7,11[16.7 µM]
COc1cc(/C=C2/CCC/C(=C\c3cc(O)c(OC)c(Cl)c3)C2=O)cc(Cl)c1O,26,81*,·,-18,·,27
COc1ccc2c3c(n(C)c2c1)[C@@H](CO)N(C(=O)Nc1ccc(F)cc1)CC31CCN(C(=O)c2ccc3c(c2)OCO3)CC1,-2,5,0,-7,0,·
CCNC(=O)Nc1ccc2c(c1)C(=O)N(C)[C@H]1CC[C@@H](CC(=O)NCCOC)O[C@@H]1CO2,-8,-7,2,3,-1,-23[16.7 µM]
SMILES,FN deposition inh,PAX8 inh HTS,CFTR F508del cor,PGC1a acetyl inh,EWS-Fli inh,Env fusion inh
C[C@@H]1CN([C@@H](C)CO)C(=O)Cc2cc(NC(=O)CCCCCC(=O)Nc3ccccc3N)ccc2O[C@@H]1CN(C)Cc1ccc(C(F)(F)F)cc1,-4,90*,3,0,34,47[16.7 µM]
O=C(NCC[C@@H]1CC[C@@H](NC(=O)c2ccc3c(c2)OCO3)[C@H](CO)O1)Nc1ccc(Cl)cc1,-1,-133,-2,-25,-83,-10[16.7 µM]
O=C(Nc1ccn(Cc2ccccc2F)n1)c1ccc(COc2ccc(Br)cc2)cc1,21,·,·,-7,·,87*
CSCCC(NS(=O)(=O)c1ccc2c(c1)oc(=O)n2C)C(=O)NC1CCN(Cc2ccccc2)CC1 (stereo unspecified),·,12,-2,-1,6,-2
COc1ccc2nc(C)cc(SCC(=O)Nc3c(C)cc(C)cc3C)c2c1,4,·,·,-1,·,-1
CNC[C@@H]1Oc2c(NS(C)(=O)=O)cccc2C(=O)N(C)C[C@@H]1C,3,·,·,·,·,·
COc1ccc(-c2[nH]ncc2CN(C)C(C)c2ccon2)cc1F (stereo unspecified),0,12,-1,80*,5,2
CC(C)(C)[Si](C)(C)OC[C@@H]1[C@H]2c3ccccc3O[C@]1(C)NC(=S)N2C(=O)c1ccccc1,·,95*,2,-9,10,14[16.7 µM]
CCC(=O)N[C@@H]1CC[C@H](CC(=O)NCC2CC2)O[C@H]1CO,-6,·,-3,1,0,·
CS(=O)(=O)N(Cc1ccccc1)c1ccc(C(=O)Nc2cccnc2)cc1,16,·,·,2,·,-19
COc1cc(/C=N/NC(=O)c2ccc(CN3C(=O)c4cccc5cccc3c45)cc2)cc(OC)c1O,7,98*,-14,-5,5,4
Cc1noc(C)c1NC(=O)Nc1ccc2c(c1)CC(=O)N([C@@H](C)CO)C[C@H](C)[C@@H](CN(C)Cc1ccccc1)O2,·,10,0,·,10,-11[16.7 µM]
COc1ccccc1C#Cc1ccc2c(c1)O[C@H](CN(C)Cc1cccnc1)[C@H](C)CN([C@H](C)CO)S2(=O)=O,-20,90*,2,-1,27,·
CC(C)(C)NC(=O)C(c1ccccc1)N(C(=O)C1CSC(=O)C1)c1ccccc1 (stereo unspecified),6,·,·,·,·,65*
CCCCCCCCN1C(=O)[C@H](CC(=O)N2CCCCC2)C[C@@]2(C(=O)OCC)CCCC=C12,-1,-5,-2,·,13,89*
